Shown are actives, neighbours in structure and some others; about 1% of the full set was active somewhere.
HSV replic up – increases HSV replication in cells. HSV replication augmentation in cells, fold increase. maximum fold increase. 0.005% of 220,000 active; in the data active = maximum fold increase above about 1.5; inconclusive = no clear call, values can overlap the other calls; tested in PC3 cells
hK5 inh – blocks human kallikrein 5 protease activity | inhibition, % at 5 µM | Q9Y337 | AID 873 | recombinant hK5, fluorogenic AMC substrate cleavage | 0.59% of 210,000 active;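 active = inhibition of 40% or more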;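 note: 0% = enzyme controls without compound and 100% = no-enzyme blanks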
Thrombin inh – inhibitors of human thrombin. P00734. alpha-thrombin, Boc-VPR-AMC fluorogenic substrate cleavage. inhibition, % at 5 µM. 0.26% of 220,000 active;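 active = inhibition at or above 40%; inactive = inhibition below 40%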;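 note: 0% = enzyme with no compound and 100% = wells without enzyme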
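Material: human alpha-thrombin protein; Also added: Boc-VPR-AMC substrate, 15 µM final; Timing: enzyme reaction carried out at room temperature; Signal: fluorescence, ex 355 nm, em 460 nm; Measure: % inhibition of thrombin; Controls: enzyme without compound as high, wells lacking enzyme as low.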
FXIIa inh – inhibitors of human coagulation factor XIIa | purified FXIIa, Boc-QGR-AMC fluorogenic substrate, 2 h | inhibition, % at 5 µM | 0.3% of 220,000 active | AID 800; in the data active = inhibition above about 40%;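 note: 0% = enzyme with no compound and 100% = blank without enzyme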
Furin inhibitor – inhibitors of human furin; P09958; purified furin, fluorogenic substrate cleavage; inhibition, % at 20 µM or 30 µM; 0.061% of 220,000 active; AID 463115; in the data active = inhibition above about 25%
FXIa inh 1536 – factor XIa (human) inhibition; purified FXIa, Boc-Glu-Ala-Arg-AMC fluorogenic substrate; P03951; 0.14% of 220,000 active; inhibition, % at 5 µM;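 active = inhibition of at least 40%; inactive = inhibition below 40%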;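 note: fluorescence of freed AMC excited at 355 nm; 0% = enzyme without compound and 100% = no enzyme blank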
Target sequence (P03951 19-387 limits assumed): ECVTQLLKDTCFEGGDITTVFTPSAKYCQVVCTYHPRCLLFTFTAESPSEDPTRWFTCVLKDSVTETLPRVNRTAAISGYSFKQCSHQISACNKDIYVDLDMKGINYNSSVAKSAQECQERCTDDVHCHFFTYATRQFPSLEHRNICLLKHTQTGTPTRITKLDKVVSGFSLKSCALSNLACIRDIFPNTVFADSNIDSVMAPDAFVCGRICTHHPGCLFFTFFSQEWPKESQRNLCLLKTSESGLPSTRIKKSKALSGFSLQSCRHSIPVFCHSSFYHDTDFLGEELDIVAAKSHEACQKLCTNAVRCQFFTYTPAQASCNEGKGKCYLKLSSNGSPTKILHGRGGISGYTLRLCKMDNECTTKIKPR
Target sequence (P03951 388-625 limits assumed): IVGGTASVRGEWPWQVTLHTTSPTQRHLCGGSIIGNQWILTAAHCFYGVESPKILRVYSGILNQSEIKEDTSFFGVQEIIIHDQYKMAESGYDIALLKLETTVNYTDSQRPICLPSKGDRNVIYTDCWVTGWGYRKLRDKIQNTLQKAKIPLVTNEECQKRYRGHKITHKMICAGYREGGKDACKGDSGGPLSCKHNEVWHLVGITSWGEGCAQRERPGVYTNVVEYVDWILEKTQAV
Active calls of the source: *; i = inactive; ? = inconclusive; . = no result given.

SMILES | HSV replic up | hK5 inh | Thrombin inh | FXIIa inh | Furin inhibitor | FXIa inh 1536
CC1=C(C)CC(C(=O)NNC(=O)c2csc(C)c2C)C(C(=O)O)C1 (centres undefined) | i | -8.6 | -4.5 | 16.2 | -10.6 | 6.9
COc1ccc(NC(=S)Nc2ccc3cn[nH]c3c2)cc1 | i | 0.4 | 49.0* | -0.5 | -31.7 | 0.4
Cc1ccccc1NC(=O)c1cccc2nc3ccccc3nc12 | . | 14.3 | 0.9 | 44.2* | -33.3 | 13.2
O=S(=O)(CC(c1ccccc1)N1CCCCC1)c1ccc(Cl)cc1 (centres undefined) | i | 47.8* | 6.0 | 15.6 | -9.0 | 4.5
CCc1nccn1C(=O)c1cnn2c(C(F)F)cc(-c3ccc(C)cc3)nc12 | i | -23.9 | 77.2* | 3.0 | -11.6 | -1.6
O=C(Nc1ccc(O)c2c(=O)cc(-c3cccc(Cl)c3)oc12)c1ccccc1Cl | i | 0.0 | -2.8 | 1.2 | -28.6 | -5.3
COC(=O)/C=C1\SC(=Nc2ccccc2)NC1=O | i | -19.5 | 4.0 | 20.9 | -1.9 | 8.7
Oc1ccc(-c2nc3ccccc3s2)cc1 | i | -8.1 | 41.9* | -1.0 | -26.0 | -7.1
COC(=O)NCC(c1ccco1)N1CCN(c2ccc(OC)cc2)CC1 (centres undefined) | i | -28.0 | -1.1 | -9.2 | -21.5 | -9.0
c1ccc(Cn2cc(CN3CCCO3)c(-c3ccc4c(c3)OCO4)n2)cc1 | i | . | -1.2 | 8.3 | -34.7 | 0.3
c1ccc2sc(-c3ccncc3)nc2c1 | i | 2.5 | -3.5 | 8.6 | -6.9 | 4.8
COc1cccc2c1OC1(C)CC2NC(=O)N1Cc1ccccc1 (centres undefined) | i | -12.0 | 2.3 | 5.6 | -20.9 | -1.9
CCNC(=O)C1CC(=O)N(Cc2ccc3c(c2)OCO3)C(=Nc2ccc(F)cc2)S1 (centres undefined) | i | -1.7 | -12.1 | -4.0 | 32.2* | -5.5
CC(C)(C)C(=O)Nc1ccc(C(=O)N/N=C/c2ccccc2OC(=O)c2ccccc2)cc1 | i | 11.1 | -3.4 | -1.5 | -22.1 | 59.9*
O=c1[nH]c(-[n+]2ccccc2)c(/C=N/NC([S-])=Nc2ccccc2)s1 | ? | 44.0* | -5.2 | 3.0 | 9.0 | -11.7
CCOC(=O)c1c(NC(=O)COc2ncnc3ccccc23)sc(C)c1CC | i | 69.0* | 34.3 | 24.4 | -4.2 | 2.8
COc1cccc(C(=O)N2CCSC2=S)c1 | i | 48.0* | 6.5 | 9.1 | -7.2 | 14.9
O=C(NNC(=O)c1cccs1)c1ccc(Br)o1 | i | -14.3 | 17.0 | 18.3 | -14.7 | 43.4*
CC1(C)c2cc(Cl)ccc2-n2c1cc(O)c(-c1ccccc1)c2=O | i | 0.2 | -1.0 | 7.5 | -23.3 | 0.4
COc1ccc(N=C2SC(C(N)=O)CC(=O)N2Cc2ccc3c(c2)OCO3)cc1 (centres undefined) | i | -10.8 | -9.1 | 5.2 | -26.8 | -0.4
CCc1noc(C)c1C(=O)Nc1nnc(C2CCCCC2)s1 | i | 6.8 | -7.1 | 6.5 | -30.6 | -0.8
Cn1nccc1-c1cc(Cl)cc(Cl)c1O | i | -6.9 | 73.3* | 0.2 | -2.4 | -7.5
O=C(Nc1ccc(NC(=O)c2cccs2)cc1)c1ccc(Br)o1 | i | 5.3 | 1.8 | 16.1 | -8.7 | 10.5
Cc1nn(C)cc1NC(=O)CC12CC3CC(CC(C3)C1)C2 | i | 52.4* | 0.8 | 6.2 | -16.0 | 4.1
COc1ccc(C2=NNC(c3ccco3)=Nc3ccc(F)cc32)cc1 | i | -4.5 | -1.3 | 3.5 | 1.2 | -6.2
SMILES | HSV replic up | hK5 inh | Thrombin inh | FXIIa inh | Furin inhibitor | FXIa inh 1536
Cc1ccc(CC(=O)NCCC(=O)O)cc1 | i | -0.3 | -1.9 | 5.9 | -20.3 | 0.6
Cc1c(C#N)sc(C(N)=O)c1C | i | 3.9 | -0.1 | 10.1 | -11.7 | 0.7
COCCNC(=O)C12CC3CC(CC(Cl)(C3)C1)C2 | i | -2.3 | 2.7 | 6.3 | -7.6 | 0.8
CC(=O)NC(=S)Nc1ccccc1N1CCCCC1 | i | -0.1 | 2.4 | 12.1 | -7.2 | 9.3
O=C(NC1CC1)C1=C[C@H](c2coc3ccccc3c2=O)C[C@H](OCc2ccc(CO)cc2)O1 | i | . | . | . | . | .
Cc1cc(C)cc(NC(=O)c2ccc([N+](=O)[O-])o2)c1 | i | 29.9 | 23.9 | 32.0 | -4.2 | 69.6*
CCC(=O)Nc1ccc(C(=O)CSc2nc(N)cc(N)n2)cc1 | i | -3.8 | 0.6 | 11.7 | -12.1 | -0.6
CCC(C)NC(=O)CSc1nnc(-c2c[nH]c3ccccc23)o1 (centres undefined) | i | -0.7 | -1.5 | 6.6 | -10.8 | -3.8
COc1cc(NC(=O)c2nccnc2C(=O)O)cc(OC)c1 | i | 122.0* | 16.5 | 2.1 | -10.0 | 4.1
NS(=O)(=O)c1ccc(Cl)cc1[N+](=O)[O-] | i | 16.7 | 22.2 | 46.1* | -3.1 | 41.0*
COc1ccccc1-n1c2c(cc(C(=O)N3CCC(C)CC3)c1=O)C(=O)CC(C)(C)C2 | i | 52.3* | 10.3 | 37.9 | -1.2 | 17.4
Fc1ccc(Nc2ccc3ccccc3n2)c(F)c1 | i | 47.0* | 35.9 | 35.8 | 2.1 | 104.3*
CN(CC1CCCO1)S(=O)(=O)c1ccc(C(=O)Nc2ccc3c(c2)OCO3)cc1 (centres undefined) | . | 61.2* | 5.3 | 28.8 | 4.9 | 34.2
COC(=O)C1=C(N)Oc2cc(C)[nH]c(=O)c2C1c1ccccc1OC (centres undefined) | i | -4.5 | -5.7 | -2.4 | -14.4 | -4.9
CC1CC(C)CN(CCCNC(=O)CC2Oc3ccccc3NC2=O)C1 (centres undefined) | i | 9.2 | -6.8 | 2.9 | -20.2 | -3.7
CCOC(=O)c1c(NC(=O)COC(=O)c2ccccn2)sc2c1CCC2 | i | -1.6 | -6.6 | 2.0 | -2.5 | -2.7
COC(Cn1c(C)c(C(C)=O)c(C(C)=O)c1C)OC | . | 1.4 | 1.8 | 48.2* | -13.7 | 24.4
CCc1cccc(CC)c1NC(=O)CSc1nnc(CCC(=O)O)c(=O)[nH]1 | i | 0.0 | -1.4 | 0.5 | -16.2 | 1.4
CCc1ccc(-c2nc(SCC(=O)N3CCOCC3)n[nH]2)cc1 | i | 5.5 | -1.0 | 6.3 | -25.4 | 0.8
C=CCOc1ccc(CNCCc2ccc(S(N)(=O)=O)cc2)cc1 | i | . | -7.4 | -1.8 | -20.6 | -4.1
Clc1ccc(Cn2ncc3c(N4CCCC4)ncnc32)cc1 | i | 44.4* | 9.2 | 7.9 | -6.9 | 0.9
O=C1CN(C(=O)COc2ccc(F)cc2Cl)c2ccccc2N1 | i | 54.1* | 14.0 | 12.4 | -3.7 | -3.8
O=C(NCC(c1cccnc1)N1CCN(c2ccccc2)CC1)OCc1ccccc1 (centres undefined) | i | 0.6 | 2.3 | 17.0 | -19.7 | 5.3
COc1cccc(/C=N/NC(=O)c2[nH]c(C)c(C(=O)N/N=C/c3cccc(OC)c3O)c2C)c1O | i | -158.8 | 2.6 | 18.6 | -18.5 | 40.3*
OCCCCCN=c1cc(-c2ccccc2)oc2ccc(Cl)cc12 | i | 69.3* | 59.7* | 12.8 | -2.4 | 6.0
COc1ccc(N=CC2=C(O)CC(C)(C)CC2=O)cc1 | i | 12.2 | -4.4 | -5.0 | 34.3* | -11.7
CCc1nc2oc3ccccc3c(=O)c2c(=O)n1Cc1ccccc1 | i | -7.4 | -2.2 | -2.8 | -11.8 | 0.4
O=C(N/N=C(\CC(=O)c1cccs1)C(F)(F)F)c1ccncc1 | i | 61.4* | 8.2 | 23.5 | -8.2 | 36.9

Compound activity: PubChem BioAssay, several laboratories
